Reference: PMC5693369 (Nature chemical biology, 2017)

What was measured:
[1] = system: mouse bone-marrow-derived macrophages (BMDMs); test: IL-10 production in activated BMDMs; assay type: cell-based; details: BMDMs activated with zymosan A or R848
In short: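 Bone-marrow macrophages from C57BL/6 mice, treated 24 h with test compound or DMSO (0.5%), then stimulated 18 h with R848 (2 μg/mL) or zymosan A (4 μg/mL). IL-10 measured in culture medium.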

Il10 mRNA = Il10 mRNA levels after R848 stimulation; assay type: cell-based, mouse; details: pretreatment, then R848 / microbial stimulation
STAT1 = STAT1 phosphorylation in IFNγ-stimulated BMDCs; assay type: cell-based, mouse; details: BMDCs pre-incubated with compound
In short: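 BMDCs pre-incubated with test compound, then stimulated with recombinant murine IFNγ. Cells lysed in Tris pH 7.4 buffer with phosphatase and protease inhibitors, 1% Triton X-100 and 0.2% SDS; lysate clarified at 14,000 × g. 10–20 μg protein run on SDS–PAGE and blotted to PVDF. Probed for total STAT1 and p-STAT1 Tyr701 (1/1,000), β-actin; chemiluminescent detection.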

[2] = target: recombinant cyclin C–CDK19 (Homo sapiens, UniProt Q9BWU1); test: CDK19 radiometric filter-binding kinase activity assay; assay type: biochemical; details: read-out: inhibition of kinase activity of cyclin C–CDK19, IC50
recombinant cyclin C–CDK19, sequence (Q9BWU1 whole entry): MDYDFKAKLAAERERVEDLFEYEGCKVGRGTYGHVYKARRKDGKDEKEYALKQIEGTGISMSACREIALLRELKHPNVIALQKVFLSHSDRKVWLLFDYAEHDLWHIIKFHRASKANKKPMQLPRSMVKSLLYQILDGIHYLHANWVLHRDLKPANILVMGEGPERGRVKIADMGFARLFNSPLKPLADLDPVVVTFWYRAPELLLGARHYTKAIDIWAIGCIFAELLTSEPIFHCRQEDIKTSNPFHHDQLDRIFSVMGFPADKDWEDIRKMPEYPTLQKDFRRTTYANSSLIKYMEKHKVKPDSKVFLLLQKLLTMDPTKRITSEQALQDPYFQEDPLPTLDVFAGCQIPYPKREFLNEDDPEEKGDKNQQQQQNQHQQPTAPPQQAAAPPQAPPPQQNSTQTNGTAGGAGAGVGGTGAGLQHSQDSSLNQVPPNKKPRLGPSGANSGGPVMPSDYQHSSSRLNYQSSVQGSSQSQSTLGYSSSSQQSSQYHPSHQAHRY
recombinant cyclin C–CDK19, sequence (P24863 whole entry partner): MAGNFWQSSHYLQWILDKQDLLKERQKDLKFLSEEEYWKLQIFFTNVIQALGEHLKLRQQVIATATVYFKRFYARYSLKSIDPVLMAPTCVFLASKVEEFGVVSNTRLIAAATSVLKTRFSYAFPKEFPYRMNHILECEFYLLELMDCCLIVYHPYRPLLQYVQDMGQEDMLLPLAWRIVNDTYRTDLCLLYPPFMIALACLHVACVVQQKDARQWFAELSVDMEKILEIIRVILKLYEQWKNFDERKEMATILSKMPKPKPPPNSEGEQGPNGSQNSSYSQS
In short: (§1)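 Purified recombinant cyclin C–CDK8 or cyclin C–CDK19 incubated with a dilution series of test compound. Activity measured by radiometric filter binding as [γ-32P] transfer from ATP to recombinant RBER-IRStide substrate, relative to DMSO (1%) control. IC50 estimated by 4-parameter nonlinear regression.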

[3] = system: bone-marrow-derived dendritic cells (BMDCs); test: IL-10 release, cytokines and viability in zymosan A-stimulated BMDCs; assay type: cell-based, mouse
[4] = system: bone-marrow-derived dendritic cells (BMDCs); test: Cytokine production in R848-stimulated BMDCs; assay type: cell-based, mouse; details: for IL-10 upregulation in Ccnc Δ/Δ BMDCs: BMDCs lacking cyclin C; for IL-10 upregulation in Ccnc Δ/Δ BMDCs / IL-10 upregulation in Ccnc f/f BMDCs: R848; for IL-10 production: BMDCs, R848 stimulation; for IL-10 upregulation in Ccnc f/f BMDCs: control BMDCs
In short: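 BMDCs from C57BL/6 bone marrow, pretreated 24 h with test compound or DMSO (0.5%), then given R848 (2 μg/mL) or zymosan A (4 μg/mL) for 18 h; some sets co-treated with T-5224 (100 μM). Cyclin C-deleted cells came from Ccnc f/f × Mx1-Cre mice given poly(I:C) 2.5 μg g−1 i.p. every other day for 3 d, with bone marrow taken 10 d later and deletion confirmed by PCR. Clarified medium assayed by cytometric bead array. n = 3–4 biological replicates; EC50 by 4-parameter regression.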

PI3KC2A = PI3KC2A (Homo sapiens, UniProt O00443); test: Kinase profiling, PI3KC2A; assay type: binding; details: both kinase profiling formats
PI3KC2A, sequence (O00443 whole entry): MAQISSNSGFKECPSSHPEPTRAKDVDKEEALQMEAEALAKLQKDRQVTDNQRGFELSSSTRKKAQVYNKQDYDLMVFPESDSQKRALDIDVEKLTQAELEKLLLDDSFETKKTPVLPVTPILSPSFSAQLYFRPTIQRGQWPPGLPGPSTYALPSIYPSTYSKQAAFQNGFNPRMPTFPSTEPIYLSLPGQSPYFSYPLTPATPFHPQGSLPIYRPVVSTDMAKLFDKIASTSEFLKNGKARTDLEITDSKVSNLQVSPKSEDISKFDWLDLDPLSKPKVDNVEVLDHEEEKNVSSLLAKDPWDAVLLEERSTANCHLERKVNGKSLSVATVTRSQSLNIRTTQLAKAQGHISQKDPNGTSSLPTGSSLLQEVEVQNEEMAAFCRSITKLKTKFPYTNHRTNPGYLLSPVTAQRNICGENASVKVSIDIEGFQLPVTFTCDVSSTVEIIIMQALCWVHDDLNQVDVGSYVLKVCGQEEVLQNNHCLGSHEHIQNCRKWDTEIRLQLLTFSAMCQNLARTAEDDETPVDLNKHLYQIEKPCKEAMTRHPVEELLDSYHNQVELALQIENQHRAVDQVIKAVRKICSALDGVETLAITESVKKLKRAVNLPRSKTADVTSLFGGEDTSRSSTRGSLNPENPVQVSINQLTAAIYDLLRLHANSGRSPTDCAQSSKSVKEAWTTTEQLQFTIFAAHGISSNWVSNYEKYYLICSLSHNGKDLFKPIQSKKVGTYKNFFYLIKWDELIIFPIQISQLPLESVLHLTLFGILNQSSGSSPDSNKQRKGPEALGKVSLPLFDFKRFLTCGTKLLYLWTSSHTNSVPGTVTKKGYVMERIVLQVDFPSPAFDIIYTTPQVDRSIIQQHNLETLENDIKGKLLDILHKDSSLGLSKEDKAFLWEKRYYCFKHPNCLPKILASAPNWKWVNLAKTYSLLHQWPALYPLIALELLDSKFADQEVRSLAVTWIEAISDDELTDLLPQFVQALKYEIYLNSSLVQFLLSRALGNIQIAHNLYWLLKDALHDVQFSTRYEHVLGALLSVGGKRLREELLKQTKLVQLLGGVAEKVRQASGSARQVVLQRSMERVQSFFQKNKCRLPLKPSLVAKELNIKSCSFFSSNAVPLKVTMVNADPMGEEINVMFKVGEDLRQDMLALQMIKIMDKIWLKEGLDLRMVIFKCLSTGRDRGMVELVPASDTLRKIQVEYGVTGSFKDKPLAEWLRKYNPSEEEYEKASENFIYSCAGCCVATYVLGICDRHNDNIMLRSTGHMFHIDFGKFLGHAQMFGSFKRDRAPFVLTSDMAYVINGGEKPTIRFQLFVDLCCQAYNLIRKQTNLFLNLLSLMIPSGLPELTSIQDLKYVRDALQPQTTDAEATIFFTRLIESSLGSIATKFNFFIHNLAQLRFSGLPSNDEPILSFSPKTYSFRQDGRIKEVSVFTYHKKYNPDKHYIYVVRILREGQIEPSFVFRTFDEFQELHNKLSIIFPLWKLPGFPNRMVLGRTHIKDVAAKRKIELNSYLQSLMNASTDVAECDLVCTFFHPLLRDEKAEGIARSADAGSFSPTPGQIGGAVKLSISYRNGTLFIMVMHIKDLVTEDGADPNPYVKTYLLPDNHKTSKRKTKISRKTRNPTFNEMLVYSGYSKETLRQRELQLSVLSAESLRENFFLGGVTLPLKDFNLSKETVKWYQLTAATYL
In short: (§2)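 Test compound screened at 1 μM against 414 kinases (LanthaScreen Eu binding, Adapta or Z-LYTE), scored as percent probe displacement or residual activity versus DMSO (0.5%). Also screened at 10 μM against 395 kinases by KINOMEscan active-site competitive binding, scored as percent displacement of a catalytic-site probe versus DMSO (0.5%).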

PI3KCG = PI3KCG (Homo sapiens, UniProt P48736); test: Kinase profiling, PI3KCG; assay type: binding; details: both kinase profiling formats
PI3KCG, sequence (P48736 whole entry): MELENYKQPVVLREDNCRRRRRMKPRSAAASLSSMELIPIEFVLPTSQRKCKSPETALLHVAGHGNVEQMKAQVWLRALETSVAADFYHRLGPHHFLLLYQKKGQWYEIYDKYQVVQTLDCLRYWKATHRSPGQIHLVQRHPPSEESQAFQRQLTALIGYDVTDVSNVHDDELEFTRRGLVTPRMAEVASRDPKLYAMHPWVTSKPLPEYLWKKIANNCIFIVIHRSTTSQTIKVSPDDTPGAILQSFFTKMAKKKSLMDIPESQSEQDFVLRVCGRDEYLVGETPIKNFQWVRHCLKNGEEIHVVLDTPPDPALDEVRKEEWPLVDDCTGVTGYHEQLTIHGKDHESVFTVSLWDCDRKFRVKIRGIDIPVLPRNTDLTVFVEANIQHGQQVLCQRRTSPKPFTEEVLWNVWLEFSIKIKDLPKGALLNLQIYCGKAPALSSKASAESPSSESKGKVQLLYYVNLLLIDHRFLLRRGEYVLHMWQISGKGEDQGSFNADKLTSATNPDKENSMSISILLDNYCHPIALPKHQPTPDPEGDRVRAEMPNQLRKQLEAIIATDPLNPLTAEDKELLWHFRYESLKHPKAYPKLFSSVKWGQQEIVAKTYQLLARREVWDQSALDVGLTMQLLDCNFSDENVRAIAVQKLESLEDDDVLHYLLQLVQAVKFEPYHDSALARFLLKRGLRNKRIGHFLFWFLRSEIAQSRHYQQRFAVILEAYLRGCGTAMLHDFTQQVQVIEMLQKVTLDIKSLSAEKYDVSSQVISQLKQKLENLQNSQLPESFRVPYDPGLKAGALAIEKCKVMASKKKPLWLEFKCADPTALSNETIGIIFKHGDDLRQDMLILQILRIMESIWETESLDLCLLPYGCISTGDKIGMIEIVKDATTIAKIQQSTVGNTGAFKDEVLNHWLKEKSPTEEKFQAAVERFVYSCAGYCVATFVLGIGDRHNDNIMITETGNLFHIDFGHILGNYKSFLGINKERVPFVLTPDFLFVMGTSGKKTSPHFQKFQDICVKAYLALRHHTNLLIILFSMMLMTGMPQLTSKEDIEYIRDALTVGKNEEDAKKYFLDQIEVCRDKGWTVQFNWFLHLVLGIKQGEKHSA
In short: as §2

[5] = system: human, monocyte-derived DCs; test: IL-10 production in R848-stimulated human DCs; assay type: cell-based; details: human DCs from two independent donors, R848 stimulation
In short: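 CD14+ monocytes enriched from healthy-donor buffy coats and cultured to DCs. On day 7, cells scraped and plated at 30,000/well, treated with a concentration series of test compound or DMSO (0.5%), then stimulated 18 h with R848 (2 μg/mL). Medium stored at −80 °C before IL-10 detection. n = 3 biological replicates per donor; two independent experiments.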

STAT1–STAT2 = test: TF-seq pathway reporter assay in BMDMs, STAT1–STAT2; assay type: cell-based, mouse; details: ~2 h after stimulation
[6] = target: T1, recombinant cyclin C–CDK8 (Homo sapiens, UniProt P49336); test: CDK8 radiometric filter-binding kinase activity assay; assay type: biochemical; details: read-out: inhibition of kinase activity of cyclin C–CDK8, IC50
T1 sequence (P49336 whole entry): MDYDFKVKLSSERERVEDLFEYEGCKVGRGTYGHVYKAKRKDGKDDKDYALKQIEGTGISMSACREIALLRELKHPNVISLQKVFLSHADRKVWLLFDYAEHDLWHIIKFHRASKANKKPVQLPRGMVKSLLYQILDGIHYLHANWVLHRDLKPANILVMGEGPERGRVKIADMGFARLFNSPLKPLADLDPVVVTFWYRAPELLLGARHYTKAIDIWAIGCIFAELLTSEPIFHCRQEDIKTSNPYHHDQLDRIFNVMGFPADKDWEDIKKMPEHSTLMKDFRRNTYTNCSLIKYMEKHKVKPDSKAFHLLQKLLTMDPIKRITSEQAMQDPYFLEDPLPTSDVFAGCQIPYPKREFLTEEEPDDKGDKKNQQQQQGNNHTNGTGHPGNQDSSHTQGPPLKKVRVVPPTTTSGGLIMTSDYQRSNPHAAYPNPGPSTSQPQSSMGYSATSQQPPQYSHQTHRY
T1 sequence (P24863 whole entry partner): as the sequence (P24863 whole entry partner) above
In short: as §1

[7] = target: human cyclin C–CDK8 complex (Homo sapiens, UniProt P49336); test: Cyclin C-CDK8 LanthaScreen binding assay; details: read-out: binding to cyclin C–CDK8, half-maximal inhibitory concentration (IC50)
human cyclin C–CDK8 complex, sequence (P49336 whole entry, the tested form may be a part): as the sequence (P49336 whole entry) above
human cyclin C–CDK8 complex, sequence (P24863 whole entry partner, the tested form may be a part): as the sequence (P24863 whole entry partner) above
In short: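 Human cyclin C–CDK8 complex in a LanthaScreen binding format. Binding expressed as percent displacement of a dye-labelled probe from the CDK8 kinase domain.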

NF-κB = test: TF-seq pathway reporter assay in BMDMs, NF-κB; assay type: cell-based, mouse; details: all stimuli tested
In short: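 Bone-marrow macrophages grown in DMEM with 30% FBS and 10% L929-conditioned medium, transduced on day 4 with a pooled lentiviral sequencing-based reporter library, then frozen and thawed. Cells plated at 100,000/well and pretreated 24 h at 37 °C with test compound (0.1 or 5 μM) or DMSO (0.5%). Stimulated up to 3 h with a ten-ligand panel or Sendai virus (MOI 10). Reporter transcripts counted as unique tagged molecules by sequencing.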

[8] = target: T1, recombinant cyclin C–CDK8; test: CDK8–c-Jun in vitro kinase reaction; assay type: biochemical; details: in vitro kinase reaction with recombinant c-Jun
In short: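 60 ng recombinant cyclin C–CDK8 and 60 ng recombinant human c-Jun pre-incubated 15 min with a dilution series of test compound. Reaction started with 20 μM ATP and run 30 min at 30 °C in 60 mM HEPES pH 7.5, 3 mM MgCl2, 3 mM MnCl2, 1.2 mM DTT, then EDTA-quenched. Read by SDS–PAGE and immunoblot for phospho-c-Jun Ser243; two independent experiments.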

c-Jun = c-Jun phosphorylation in R848-activated BMDCs; assay type: cell-based, mouse; details: dCA pretreatment (100 nM; 18 h)
In short: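 BMDCs pretreated with test compound, then activated with R848 for a time course. Lysates (10–20 μg protein) separated by SDS–PAGE, transferred to PVDF and immunoblotted for phospho-c-Jun Ser243 (1/1000) with chemiluminescent detection. Two independent experiments.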

| Compound | Il10 mRNA levels (Il10 mRNA) | IL-10 upregulation in Ccnc Δ/Δ BMDCs [4] | IL-10 production [4] | IL-10 upregulation in Ccnc f/f BMDCs [4] | IL-10 production [5] | STAT1–STAT2 reporter activity (STAT1–STAT2) | NF-κB reporter activation (NF-κB) | further results |
| --- | --- | --- | --- | --- | --- | --- | --- | --- |
| CC1CCc2nc(N)c(C#N)c(-c3cccnc3)c2C1 (stereo not drawn) [BRD6989] | sustained increase beginning at 4 h and extending to 24 h | failed to upregulate IL-10 | greater fold-increase in IL-10 production | remained intact | upregulated IL-10 | suppressed induction of STAT1–STAT2 activity | suppressed NF-κB activation | IL-10 production [1]: increased IL-10 production; IFNγ-induced phosphorylation of STAT1 at Ser727 (STAT1): inhibited; JAK-mediated phosphorylation of STAT1 Tyr701 (STAT1): did not affect; IC50 [2]: > 30000 nM; cell viability ([3]; 48 h pretreatment, zymosan A 18 h): modestly reducing cell viability; production of IL-1β ([3]; zymosan A): largely unchanged; production of IL-12p40 ([3]; zymosan A): largely unchanged; production of TNFα ([3]; zymosan A): largely unchanged; zymosan A–induced release of IL-6 ([3]; zymosan A): suppressed; kinase profiling hit, PI3KC2A (PI3KC2A): secondary targets; kinase profiling hit, PI3KCG (PI3KCG): secondary targets; IC50 [6]: ~500 nM; IC50 [7]: ~200 nM |
| Cn1ncc2cc(-c3cnc(N)c(Cl)c3N3CCC4(CCNC4=O)CC3)ccc21 [CCT251921] |  |  | recapitulated the IL-10 potentiating activity of BRD6989 |  | recapitulated the IL-10 potentiating activity of BRD6989 |  |  |  |
| COc1ccc(N(C(=O)Nc2c(C)cccc2C)c2cc(Nc3ccc(N4CCN(C)CC4)cc3)ncn2)c(OC)c1 [HG-9-91-01, reference compound] | elevated Il10 mRNA during the first 2 h |  |  |  |  |  |  |  |
| CN(C)C/C=C/C(=O)Nc1ccc(C(=O)Nc2cccc(Nc3ncc(Cl)c(-c4c[nH]c5ccccc45)n3)c2)cc1 [THZ-1] |  |  | not enhanced |  |  |  |  |  |
| CN(C)[C@H]1C[C@@]23CC[C@@]4(O2)C(=CC[C@]2(C)C(c5ccc6ccncc6c5)=CC[C@H]24)C=C3[C@@H](O)[C@@H]1O [dCA, Δ^16-cortistatin A] |  | failed to upregulate IL-10 | recapitulated the IL-10 potentiating activity of BRD6989 | remained intact | recapitulated the IL-10 potentiating activity of BRD6989 | suppressed induction of STAT1–STAT2 activity | suppressed NF-κB activation | c-Jun Ser243 phosphorylation by recombinant cyclin C–CDK8 [8]: concentration-dependent suppression; activating phosphorylation of c-Jun on Ser63 (c-Jun): only moderately delayed; phosphorylation of c-Jun Ser243 (c-Jun): dramatically reduced phosphorylation |
